We go through 4 molecules from ChEMBL document CHEMBL4665625, “New pyrido[3,4-g]quinazoline derivatives as CLK1 and DYRK1A inhibitors: synthesis, biological evaluation and binding mode analysis” (Eur J Med Chem, 2019).

One may read the IC50 as the concentration at which inhibition is half-maximal.

The target of data set [1] is T1, Dual specificity protein kinase CLK1 (Mus musculus, UniProt P22518). The data set is described as follows: Inhibition of recombinant mouse CLK1 expressed in bacteria using GRSRSRSRSRSR as substrate measured after 30 mins in presence of ATP by ADP-Glo kinase assay. In a few lines: (§1)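 ADP-Glo luminescent kinase assay at 10 μM ATP, 30 min reaction at 30 °C; luminescence read as relative light units to derive IC50.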
A general note: ADP-Glo turns the ADP formed in a reaction into a luminescent signal.

Data set [2] is filed under the species Sus scrofa domesticus. As to the kind of experiment: Inhibition of porcine brain CK1delta/epsilon assessed as residual activity at 1 uM using RRKHAAIGSpAYSITA as substrate in presence of [gamma-33P]ATP relative to control. Type of data set: tissue-based.
The target in data set [3] is T2, Cyclin-dependent kinase 5/CDK5 activator 1 (Homo sapiens) (UniProt Q00535+Q15078). As to the kind of experiment: Inhibition of recombinant human CDK5/p25 expressed in bacteria assessed as residual activity at 1 uM using histone H1 as substrate in presence of [gamma-33P]ATP relative to control. An outline of the steps:
(§2)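 Human recombinant CDK5/p25 (bacterially expressed) assayed with 0.8 μg/μl histone H1 as substrate and 15 μM [γ-33P]ATP. Residual activity versus DMSO controls, triplicate.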

Data set [4] addresses Dual specificity protein kinase CLK1 (Mus musculus) (UniProt P22518). The data set is described as follows: Inhibition of recombinant mouse CLK1 expressed in bacteria assessed as residual activity at 1 uM using GRSRSRSRSRSR as substrate in presence of [gamma-33P]ATP relative to control.
For data set [5], the target named is T3, Glycogen synthase kinase-3 (Sus scrofa) (UniProt B2LUN4+I6LNT8). The data set is described as follows: Inhibition of porcine brain GSK-3alpha/beta assessed as residual activity at 10 uM using YRRAAVPPSPSLSRHSSPHQSpEDEEE as substrate in presence of [gamma-33P]ATP relative to control. The data set is classed as tissue-based. The settings on record: Sus scrofa domesticus.

Data set [6] addresses T3, Glycogen synthase kinase-3 (Sus scrofa). The data set is described as follows: Inhibition of porcine brain GSK-3alpha/beta assessed as residual activity at 1 uM using YRRAAVPPSPSLSRHSSPHQSpEDEEE as substrate in presence of [gamma-33P]ATP relative to control. Type of data set: tissue-based. As to conditions: Sus scrofa domesticus. An outline of the steps: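 Affinity-purified porcine brain GSK-3α/β with 0.01 µg/µl GS-1 peptide (phosphoserine-primed) as substrate and 15 µM [γ-33P]ATP. Buffer was 25 mM Tris-HCl pH 7.5, 10 mM MgCl2, 1 mM EGTA, 1 mM DTT, 50 µg/ml heparin and 0.15 mg/ml BSA. Radioactive incorporation was compared with DMSO-dilution controls, in triplicate.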

Data set [7] has as its target T2, Cyclin-dependent kinase 5/CDK5 activator 1 (Homo sapiens). As to the kind of experiment: Inhibition of recombinant human CDK5/p25 expressed in bacteria assessed as residual activity at 10 uM using histone H1 as substrate in presence of [gamma-33P]ATP relative to control. An outline of the steps:
as §2

In data set [8] the target is Dual specificity tyrosine-phosphorylation-regulated kinase 1A (Rattus norvegicus) (UniProt Q63470). As to the kind of experiment: Inhibition of rat DYRK1A kinase domain (1 to 499 residues) expressed in bacteria assessed as residual activity at 10 uM using KKISGRLSPIMTEQ as substrate in presence of [gamma-33P]ATP relative to control. In a few lines:
(§3)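 Buffer: 10 mM MgCl2, 1 mM EGTA, 1 mM DTT, 25 mM Tris-HCl pH 7.5, 50 μg/ml heparin, 0.15 mg/ml BSA.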

The target is the same in data set [9]. The data set is described as follows: Inhibition of rat DYRK1A kinase domain (1 to 499 residues) expressed in bacteria assessed as residual activity at 1 uM using KKISGRLSPIMTEQ as substrate in presence of [gamma-33P]ATP relative to control. An outline of the steps: as §3
Data set [10] concerns the target Dual specificity protein kinase CLK1 (Mus musculus) (UniProt P22518). The data set is described as follows: Inhibition of recombinant mouse CLK1 expressed in bacteria assessed as residual activity at 10 uM using GRSRSRSRSRSR as substrate in presence of [gamma-33P]ATP relative to control.
The species named for data set [11] is Sus scrofa domesticus. As to the kind of experiment: Inhibition of porcine brain CK1delta/epsilon assessed as residual activity at 10 uM using RRKHAAIGSpAYSITA as substrate in presence of [gamma-33P]ATP relative to control. Type of data set: tissue-based.
Data set [12] concerns the target T4, Dual specificity tyrosine-phosphorylation-regulated kinase 1A (Rattus norvegicus, UniProt Q63470). As to the kind of experiment: Inhibition of rat DYRK1A kinase domain (1 to 499 residues) expressed in bacteria using KKISGRLSPIMTEQ as substrate measured after 30 mins in presence of ATP by ADP-Glo kinase assay. An outline of the steps: as §1
A short description of data set [13]: Antiproliferative activity against hTERT-RPE1 cells assessed as cell viability at 2 uM after 48 hrs by CellTiter96 AQueous assay relative to control. Type of data set: cell-based, TERT-RPE1. The settings on record: human, read-out: Activity. In a few lines:
(§4)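 Cells grown in McCoy's 5a (HCT116), DMEM (SH-SY5Y, MDA-MB231, U-2 OS) or DMEM:F12 (hTERT-RPE1), each with 10% fetal calf serum, 2 mM L-glutamine, penicillin/streptomycin. Exposed to compound at 2 μM for 48 h; viability read by CellTiter96 AQueous per manufacturer, as % of DMSO-treated cells. Triplicate, mean ± SD; staurosporine as positive control.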

In another data set the test system is MDA-MB-231. The data set is described as follows: Antiproliferative activity against human MDA-MB-231 cells assessed as cell viability at 2 uM after 48 hrs by CellTiter96 AQueous assay relative to control. Type of data set: functional. The settings on record: read-out: Activity. An outline of the steps:
as §4

The next data set deals with HCT-116. The data set is described as follows: Antiproliferative activity against human HCT116 cells assessed as cell viability at 2 uM after 48 hrs by CellTiter96 AQueous assay relative to control. The settings on record: read-out: Activity. The data set is classed as functional. An outline of the steps: as §4
Another data set relates to SH-SY5Y. The data set is described as follows: Antiproliferative activity against human SH-SY5Y cells assessed as cell viability at 2 uM after 48 hrs by CellTiter96 AQueous assay relative to control. The data set is classed as functional. As to conditions: read-out: Activity. In a few lines:
as §4

Data set [14] addresses T1, Dual specificity protein kinase CLK1. As to the kind of experiment: Inhibition of recombinant mouse CLK1 expressed in bacteria using GRSRSRSRSRSR as substrate in presence of [gamma-33P]ATP.
The subject of another data set is U2OS. As to the kind of experiment: Antiproliferative activity against human U2OS cells assessed as cell viability at 2 uM after 48 hrs by CellTiter96 AQueous assay relative to control. The data set is classed as functional. As to conditions: read-out: Activity. In a few lines: as §4
Data set [15] in a line: Selectivity index, ratio of IC50 for recombinant mouse CLK1 expressed in bacteria to IC50 for rat DYRK1A kinase domain (1 to 499 residues) expressed in bacteria.
Data set [16] has as its target T4, Dual specificity tyrosine-phosphorylation-regulated kinase 1A. The data set is described as follows: Inhibition of rat DYRK1A kinase domain (1 to 499 residues) expressed in bacteria using KKISGRLSPIMTEQ as substrate in presence of [gamma-33P]ATP. An outline of the steps:
as §3

T2 sequence (Q00535 whole entry): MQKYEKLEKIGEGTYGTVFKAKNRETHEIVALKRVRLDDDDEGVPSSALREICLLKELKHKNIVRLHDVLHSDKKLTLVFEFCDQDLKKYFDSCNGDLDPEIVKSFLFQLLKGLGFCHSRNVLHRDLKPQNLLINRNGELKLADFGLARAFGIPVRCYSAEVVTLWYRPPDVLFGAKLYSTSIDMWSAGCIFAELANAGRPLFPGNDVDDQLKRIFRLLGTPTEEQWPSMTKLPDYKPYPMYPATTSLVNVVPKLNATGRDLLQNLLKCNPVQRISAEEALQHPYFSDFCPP
T2 sequence (Q15078 99-307 partner limits assumed): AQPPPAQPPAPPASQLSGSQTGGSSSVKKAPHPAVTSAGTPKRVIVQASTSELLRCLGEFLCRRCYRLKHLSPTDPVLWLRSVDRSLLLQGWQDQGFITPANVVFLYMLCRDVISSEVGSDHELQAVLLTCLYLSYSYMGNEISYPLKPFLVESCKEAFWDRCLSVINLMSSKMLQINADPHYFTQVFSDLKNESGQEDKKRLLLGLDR
Sequence of Dual specificity protein kinase CLK1 (Mus musculus) (P22518 whole entry, looked up): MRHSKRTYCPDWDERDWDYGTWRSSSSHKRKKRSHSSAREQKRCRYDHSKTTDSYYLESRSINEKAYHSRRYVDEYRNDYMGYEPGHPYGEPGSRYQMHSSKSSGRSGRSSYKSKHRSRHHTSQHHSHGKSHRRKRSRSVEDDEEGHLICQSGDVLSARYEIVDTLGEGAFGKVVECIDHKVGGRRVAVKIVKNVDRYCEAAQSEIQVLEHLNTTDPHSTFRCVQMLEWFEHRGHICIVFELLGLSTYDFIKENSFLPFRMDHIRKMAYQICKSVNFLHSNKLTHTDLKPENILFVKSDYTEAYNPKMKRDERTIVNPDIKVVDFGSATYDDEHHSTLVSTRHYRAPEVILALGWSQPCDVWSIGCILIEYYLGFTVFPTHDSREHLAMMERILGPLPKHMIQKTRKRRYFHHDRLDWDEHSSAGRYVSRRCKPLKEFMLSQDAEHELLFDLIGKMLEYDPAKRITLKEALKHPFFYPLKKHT
T1 sequence (P22518 whole entry): as the sequence (P22518 whole entry, looked up) above

Turning to `CNc1ncc2cc3cnccc3c(N)c2n1`, the IC50 in data set [1] is 0.274 µM. Further, the Activity is 85% in the data set filed under Sus scrofa domesticus [2]; 33% in data set [3]; 9% in data set [4]; 40% in data set [5]; 79% in data set [6]; 3% in data set [7]. For the same molecule, the Activity turned out to be 1% in data set [8], 27% in data set [9], 1% in data set [10] and 60% in the data set listed under Sus scrofa domesticus [11].

Regarding `Nc1c2ccncc2cc2cnc(NCCN3CCOCC3)nc12`, the Activity in the data set listed under Sus scrofa domesticus [2] is 77%; in data set [3], 52%; in data set [4], 27%; in data set [5], 24%; in data set [6], 76%; in [7], 10%. Moreover, the Activity in data set [8] was 1%; in [9], 17%; in [10], 4%; in the data set filed under Sus scrofa domesticus [11], 34%. In addition, in [12], the IC50 came out at 0.197 µM.

Regarding `CN1CCN(CCCNc2ncc3cc4cnccc4c(N)c3n2)CC1`, the viability at 48 h, 2 µM in data set [13] amounted to 0%. For the same molecule, the viability at 2 µM in the data set with MDA-MB-231 was 3.6%; in the data set with HCT-116, 0%; with SH-SY5Y, 0.1%; with U2OS it was 0.1%. Also, the Activity came to 61% in the data set filed under Sus scrofa domesticus [2]; 49% in data set [3]; 8% in data set [4]; 4% in data set [5]; 35% in data set [6]; 15% in [7]. For the same molecule, the Activity in data set [8] was 1%; in data set [9], 4%; in data set [10], 6%; in the data set listed under Sus scrofa domesticus [11], 30%. Moreover, the values for the IC50 in data set [14] and in data set [16] were 0.117 µM and 0.02 µM, respectively. Besides, the Ratio IC50 in data set [15] came out at 5.9.

With `Nc1c2ccncc2cc2cnc(NCCCN3CCOCC3)nc12`, in data set [13], the viability at 48 h, 2 µM was 0%. Besides, the viability at 2 µM is 15% in the data set with MDA-MB-231, 0.8% in the data set on HCT-116, 3.6% with SH-SY5Y and 6.4% in the data set on U2OS. The Activity was found to be 53% in the data set filed under Sus scrofa domesticus [2]; 67% in data set [3]; 20% in data set [4]; 6% in data set [5]; 41% in data set [6]; 23% in data set [7]. Moreover, the Activity in [8] came out at 6%; in data set [9], 5%; in data set [10], 4%; in the data set filed under Sus scrofa domesticus [11], 24%. In addition, the concentration for half-maximal inhibition (IC50) in data set [14] came out at 0.29 µM; in [16], 0.023 µM. Further, in [15], the Ratio IC50 worked out at 12.6.
